10 compounds from ChEMBL document CHEMBL2417481, “Regioselective synthesis of 6-substituted-2-amino-5-bromo-4(3H)-pyrimidinones and evaluation of their antiviral activity” (Eur J Med Chem, 2013) can be followed below.

Molecules are shown by their SMILES.

The test deals with Vaccinia virus. Kind of test: Antiviral activity against Vaccinia virus Lederle infected in human HEL cells assessed as reduction in virus-induced cytopathogenicity. Particulars: Orthopoxvirus vaccinia. It counts as functional, organism-based. In a few lines: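 Confluent cell monolayers (Vero, HeLa, HEL or MDCK, as named in each line) were infected with 100 CCID50 of virus while exposed to a range of compound concentrations. Cytopathicity was scored once it was complete in untreated infected controls.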
Take `Nc1nc(CCc2ccccc2)c(Br)c(=O)[nH]1`: the EC50 was above 100 µM.

Regarding `CCCCCc1nc(N)[nH]c(=O)c1Br`, the EC50 was above 100 µM.

Consider `COc1ccc(/C=C/c2nc(N)[nH]c(=O)c2Br)cc1OC`, for which the EC50 was above 100 µM.

On to `Nc1nc(CC(O)c2ccc(Cl)cc2)c(Br)c(=O)[nH]1` (stereo not given), for which the EC50 is above 100 µM.

On to `CCCCc1nc(N)[nH]c(=O)c1Br`, for which the EC50 was above 100 µM.

Consider `Nc1nc(CC(O)c2ccccc2C(F)(F)F)c(Br)c(=O)[nH]1` (stereo not given), for which the EC50 was above 100 µM.

For the compound `Cc1cc(C)c(/C=C/c2nc(N)[nH]c(=O)c2Br)c(C)c1`, the EC50 was above 20 µM.

As to `Nc1nc2c(ncn2COCCO)c(=O)[nH]1` [ACYCLOVIR], the EC50 was above 250 µM.

Consider `CCCc1nc(N)[nH]c(=O)c1Br`, for which the EC50 is above 100 µM.

On to `CC(C)(O)Cc1nc(N)[nH]c(=O)c1Br`, for which the EC50 is above 100 µM.
